Measurements: ChEMBL document CHEMBL5329191, “Optimization of the 2-arylquinazoline-4(3H)one scaffold for a selective and potent antitrypanosomal agent: modulation of the mechanism of action through chemical functionalization” (RSC Med Chem, 2023)
Values after ≈ are worked out from the molar mass of the structure shown. Values belong to the compound of their own block, whether it stands above or below them. Active and inactive are the calls of the source. The calls are words filed in the database; no cut-off is given here.

What was measured:
Leishmania infantum [1] = experiment: Antileishmanial activity against Leishmania infantum promastigotes; assay type: functional, organism-based
Trypanosoma cruzi [2] = experiment: Antitrypanosomal activity against of Trypanosoma cruzi epimastigotes; assay type: functional, organism-based
Trypanosoma cruzi [3] = experiment: Antitrypanosomal activity against of Trypanosoma cruzi epimastigotes at 25 uM; assay type: functional
[4] = Solubility of the compound by UV-Vis spectroscopy; assay type: physicochemical
Summary of the method: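 Solubility in μM was determined by UV-Vis spectroscopy.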

Leishmania infantum [5] = experiment: Antileishmanial activity against Leishmania infantum promastigotes assessed as increase in IC50 in presence of FA; assay type: functional
Trypanosoma cruzi [6] = experiment: Antitrypanosomal activity against of Trypanosoma cruzi epimastigotes in presence of FA; assay type: functional, organism-based
Leishmania infantum [7] = experiment: Antileishmanial activity against Leishmania infantum promastigotes in presence of FA; assay type: functional, organism-based
Trypanosoma cruzi [8] = experiment: Antitrypanosomal activity against of Trypanosoma cruzi epimastigotes assessed as increase in IC50 in presence of FA; assay type: functional
Trypanosoma cruzi [9] = experiment: Induction of NO production in Trypanosoma cruzi epimastigotes by Griess method; assay type: functional, organism-based
Summary of the method: (§1)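 NO production in parasite cultures was measured at three test concentrations, either 25, 50 and 100 μM or 1, 5 and 10 μM depending on the compound.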

Leishmania infantum [10] = experiment: Induction of NO production in Leishmania infantum promastigotes by Griess method; assay type: functional, organism-based; summary of the method: as §1
Trypanosoma cruzi [11] = experiment: Induction of NO production in Trypanosoma cruzi epimastigotes at highest concentration by Griess method; assay type: functional; summary of the method: as §1
Leishmania infantum [12] = experiment: Induction of ROS production in Leishmania infantum promastigotes by DCFH-DA staining based flow cytometry analysis; assay type: functional, organism-based
Summary of the method: (§2)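 Oxidative stress in parasite cultures was read fluorometrically with the 2,7-dichlorodihydrofluorescein diacetate (DCFH-DA) probe against a negative-control culture, and was also run with metal cations present.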

Leishmania infantum [13] = experiment: Induction of NO production in Leishmania infantum promastigotes at highest concentration by Griess method; assay type: functional; summary of the method: as §1
Trypanosoma cruzi [14] = experiment: Induction of ROS production in Trypanosoma cruzi epimastigotes by DCFH-DA staining based flow cytometry analysis; assay type: functional, organism-based; summary of the method: as §2
[15] = Selectivity index, ratio of CC50 for mouse J774.1 cells to IC50 for Leishmania infantum promastigotes; assay type: toxicity; conditions: read-out: Ratio CC50/IC50
Summary of the method: (§3)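 Cytotoxicity (CC50) was measured on murine J774.1A macrophages. Selectivity index is CC50 divided by parasite IC50 (promastigote, epimastigote or axenic amastigote). Values are the mean of three independent experiments.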

Leishmania infantum [16] = experiment: Induction of ROS production in Leishmania infantum promastigotes in presence of Fe3+; assay type: functional, organism-based; summary of the method: as §2
Trypanosoma cruzi [17] = experiment: Induction of ROS production in Trypanosoma cruzi epimastigotes in presence of Cu2+; assay type: functional, organism-based; summary of the method: as §2
Trypanosoma cruzi [18] = experiment: Induction of ROS production in Trypanosoma cruzi epimastigotes in presence of Zn2+; assay type: functional, organism-based; summary of the method: as §2
Leishmania infantum [19] = experiment: Antileishmanial activity against Leishmania infantum promastigotes assessed as decrease in IC50 in presence of iron(III); assay type: functional, organism-based
Summary of the method: (§4)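 Parasite proliferation was run in the presence of copper(II), iron(III) or zinc(II) salts, each at 1 μM.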

Leishmania infantum [20] = experiment: Antileishmanial activity against Leishmania infantum promastigotes assessed as decrease in IC50 in presence of copper(II); assay type: functional, organism-based; summary of the method: as §4
Trypanosoma cruzi [21] = experiment: […] activity against Trypanosoma cruzi epimastigotes assessed as change in parasites in presence of copper(II); assay type: functional, organism-based; summary of the method: as §4
[22] = Selectivity index, ratio of CC50 for mouse J774.1 cells to IC50 for Trypanosoma cruzi epimastigotes; assay type: toxicity; conditions: read-out: Ratio CC50/IC50; summary of the method: as §3
[23] = Selectivity index, ratio of CC50 for mouse J774.1 cells to IC50 for Leishmania infantum amastigotes; assay type: toxicity; conditions: read-out: Ratio CC50/IC50; summary of the method: as §3
Leishmania infantum [24] = experiment: Induction of ROS production in Leishmania infantum promastigotes in presence of Cu2+; assay type: functional, organism-based; summary of the method: as §2
Leishmania infantum [25] = experiment: Antileishmanial activity against Leishmania infantum promastigotes assessed as decrease in IC50 in presence of zinc(II); assay type: functional, organism-based; summary of the method: as §4
Trypanosoma cruzi [26] = experiment: Induction of ROS production in Trypanosoma cruzi epimastigotes in presence of Fe3+; assay type: functional, organism-based; summary of the method: as §2
[27] = Cytotoxicity against mouse J774.1 cells; assay type: toxicity, cell-based; summary of the method: as §3
Trypanosoma cruzi [28] = experiment: […] activity against Trypanosoma cruzi epimastigotes assessed as change in parasites in presence of iron(III); assay type: functional, organism-based; summary of the method: as §4
Leishmania infantum [29] = experiment: Induction of ROS production in Leishmania infantum promastigotes in presence of Zn2+; assay type: functional, organism-based; summary of the method: as §2
Trypanosoma cruzi [30] = experiment: […] activity against Trypanosoma cruzi epimastigotes assessed as change in parasites in presence of zinc(II); assay type: functional, organism-based; summary of the method: as §4
Leishmania infantum [31] = experiment: Antileishmanial activity against Leishmania infantum axenic amastigotes; assay type: functional, organism-based

IC50 (Leishmania infantum [1]): 4.55 µM
IC50 (Trypanosoma cruzi [2]): > 25 µM
SMILES: NNc1nc(-c2cccc(Cl)c2)nc2ccccc12
inhibition at 25 µM (Trypanosoma cruzi [3]): 38%

IC50 (Leishmania infantum [1]): > 25 µM
IC50 (Trypanosoma cruzi [2]): > 25 µM
solubility [4]: 2.67 µM (≈ 1.17 µg/mL)
SMILES: O=[N+]([O-])c1ccc(/C=N/N=c2\[nH]c(-c3ccc(Br)cc3)nc3ccccc23)o1

IC50 (Leishmania infantum [1]): 12.7 µM
IC50 (Trypanosoma cruzi [2]): > 25 µM
SMILES: NNc1nc(-c2ccccc2)nc2ccccc12
inhibition at 25 µM (Trypanosoma cruzi [3]): 42.7%

IC50 (Leishmania infantum [1]): 2.13 µM
IC50 (Trypanosoma cruzi [6]): 25.2 µM
IC50 (Trypanosoma cruzi [2]): 14.3 µM
IC50 (Leishmania infantum [7]): 2.83 µM
SMILES: NNc1nc(-c2ccc(Br)cc2)nc2ccccc12
Activity (Leishmania infantum [5]): 33%
Activity (Trypanosoma cruzi [8]): 48%

IC50 (Leishmania infantum [1]): 1.56 µM
IC50 (Trypanosoma cruzi [6]): 19.1 µM
IC50 (Trypanosoma cruzi [2]): 11.5 µM
IC50 (Leishmania infantum [7]): 2.05 µM
SMILES: NNc1nc(-c2ccc(Cl)cc2)nc2ccccc12
Activity (Leishmania infantum [5]): 31%
Activity (Trypanosoma cruzi [9]): Dose-Dependent Effect
Activity (Leishmania infantum [10]): Dose-Dependent Effect
Activity (Trypanosoma cruzi [11]): >2 µM
Activity (Leishmania infantum [12]): inactive
Activity (Leishmania infantum [13]): >4 µM
Activity (Trypanosoma cruzi [14]): inactive
Activity (Trypanosoma cruzi [8]): 42%

IC50 (Leishmania infantum [1]): > 25 µM
IC50 (Trypanosoma cruzi [2]): > 25 µM
SMILES: O=c1[nH]c(-c2cccc(Cl)c2)nc2ccccc12

IC50 (Leishmania infantum [1]): 5.01 µM
IC50 (Trypanosoma cruzi [2]): 17.9 µM
SMILES: NNc1nc(-c2ccc(F)cc2)nc2ccccc12

IC50 (Leishmania infantum [1]): 0.88 µM
IC50 (Trypanosoma cruzi [2]): 0.63 µM
solubility [4]: 7.99 µM (≈ 2.87 µg/mL)
IC50 (Leishmania infantum [31]): 0.93 µM
SMILES: O=[N+]([O-])c1ccc(/C=N/N=c2\[nH]c(-c3ccccc3)nc3ccccc23)o1
selectivity ratio [15]: 17.1
Activity (Leishmania infantum [16]): Active
Activity (Trypanosoma cruzi [17]): Active
Activity (Trypanosoma cruzi [18]): Active
Activity (Leishmania infantum [19]): Active
Activity (Leishmania infantum [20]): Active
Activity (Trypanosoma cruzi [21]): inactive
selectivity ratio [22]: 23.9
selectivity ratio [23]: 16.2
Activity (Leishmania infantum [24]): Active
Activity (Leishmania infantum [25]): Active
Activity (Trypanosoma cruzi [26]): Active
CC50 [27]: 15.1 µM
Activity (Trypanosoma cruzi [28]): inactive
Activity (Leishmania infantum [29]): Active
Activity (Trypanosoma cruzi [30]): inactive

IC50 (Leishmania infantum [1]): > 25 µM
IC50 (Trypanosoma cruzi [2]): > 25 µM
solubility [4]: 7.23 µM (≈ 2.7 µg/mL)
SMILES: Cc1ccc(-c2nc3ccccc3/c(=N/N=C/c3ccc([N+](=O)[O-])o3)[nH]2)cc1

IC50 (Leishmania infantum [1]): 6.89 µM
IC50 (Trypanosoma cruzi [2]): 19.8 µM
SMILES: O=c1[nH]c(-c2ccc(Br)cc2)nc2ccccc12

IC50 (Leishmania infantum [1]): 8.67 µM
IC50 (Trypanosoma cruzi [6]): 33.2 µM
IC50 (Trypanosoma cruzi [2]): 22.7 µM
IC50 (Leishmania infantum [7]): 9.78 µM
SMILES: Oc1nc(-c2ccc(F)cc2)nc2ccccc12
Activity (Leishmania infantum [5]): 14%
Activity (Trypanosoma cruzi [8]): 47%

IC50 (Leishmania infantum [1]): 21.1 µM
IC50 (Trypanosoma cruzi [2]): > 25 µM
SMILES: NNc1nc(-c2cccc(Br)c2)nc2ccccc12
inhibition at 25 µM (Trypanosoma cruzi [3]): 21.4%
